Here are results for 17 molecules from publication PMC6334763 (Archives of biochemistry and biophysics, 2018).

Where two headings read alike, the source gives them in different places.

Series [1] has as its target T1, Bm-iAANAT3 (Bombyx mori, UniProt D7EZJ9). Nature of the series: Steady-state kinetic characterization with Ellman's reagent. The conditions noted are these: for kcat: 300 mM Tris pH 8.0. The series is classed as biochemical. Background: Ellman's reagent forms a yellow product with free thiols.
The target of series [2] is T1, Bm-iAANAT3. The note with it: cited from earlier work.
Series [3] has as its target T1, Bm-iAANAT3. Put plainly: Activity-based substrate screening. The series is classed as biochemical. The conditions noted are these: rate of CoA-SH release above enzyme-independent acyl-CoA hydrolysis. In a few lines: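 Enzyme: Bm-iAANAT3 expressed from pET28a in E. coli BL-21(DE3), induced with 1.0 mM IPTG for 4 h at 37°C, and Ni-chelate purified. Acetyl-CoA or oleoyl-CoA at 500 μM was tested separately against pooled amines, each at 20 mM or 60 mM, in 300 mM Tris pH 8.0 with 150 μM DTNB. Initial rates came from CoA release at 412 nm (ε₄₁₂ = 13,600 M⁻¹ cm⁻¹), minus background thioester hydrolysis.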

Series [4] has as its target T2, E27A mutant of Bm-iAANAT3 (Bombyx mori, UniProt D7EZJ9, E27A).
T2 sequence (D7EZJ9 1-213 E27A): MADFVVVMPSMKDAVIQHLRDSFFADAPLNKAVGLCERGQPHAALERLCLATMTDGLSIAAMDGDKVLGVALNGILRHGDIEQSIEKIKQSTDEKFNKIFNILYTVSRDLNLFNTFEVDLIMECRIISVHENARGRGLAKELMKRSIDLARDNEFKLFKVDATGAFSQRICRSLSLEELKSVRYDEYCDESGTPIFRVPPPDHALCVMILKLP
Nature of the series: Steady-state kinetic constants of the E27A mutant. In kind it is biochemical. The note with it: E27A mutant compared with wild-type Bm-iAANAT3.

The target in series [5] is T1, Bm-iAANAT3. Put plainly: Dead-end and product inhibition analysis. The conditions noted are these: for inhibition pattern vs. acetyl-CoA: acetyl-CoA varied, tryptamine fixed; for inhibition pattern vs. tryptamine: tryptamine varied, acetyl-CoA fixed. The series is classed as biochemical. In a few lines: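 Same Ni-purified Bm-iAANAT3. Initial velocities were measured at several fixed inhibitor levels: oleoyl-CoA at 0, 250 and 500 nM; tyrosol at 0, 150 and 300 μM. In one series, tryptamine was held at 100 μM while acetyl-CoA was varied at 10, 25, 50 and 100 μM. In the other, acetyl-CoA was held at 100 μM while tryptamine was varied at 50, 100, 150 and 300 μM.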

Substrate in series [6]: NCCc1c[nH]c2ccccc12
Put plainly: Steady-state kinetic constants of the E27A mutant. In kind it is biochemical, Bombyx mori. The note with it: other: E27A mutant; named substrate varied; pH 8.0.

Substrate in series [7]: CC(=O)SCCNC(=O)CCNC(=O)[C@H](O)C(C)(C)COP(=O)(O)OP(=O)(O)OC[C@H]1O[C@@H](n2cnc3c(N)ncnc32)[C@H](O)[C@@H]1OP(=O)(O)O
Nature of the series: Steady-state kinetic constants of the E27A mutant. In kind it is biochemical, Bombyx mori. The note with it: other: E27A mutant; named substrate varied; pH 8.0.

Where [8] appears, read: amine substrate varied, 500 μM acetyl-CoA, 22°C.
Where [9] appears, read: amine substrate varied, 500 μM acetyl-CoA, 22°C, 300 mM Tris pH 8.0, 150 μM DTNB.
The mark [10] stands for this setting: binding to free Bm-iAANAT3, ITC and/or NMR.
The mark [11] stands for this setting: acyl-CoA substrate varied, 8.0 mM tryptamine, 22°C.

As to `NCCc1c[nH]cn1` [Histamine], the kcat in series [1] (setting [8]) turned out to be 33 ± 0.68 s⁻¹. The Km in series [1] (setting [9]) is 1.7 ± 0.098 mM; in series [1] (amine substrate, as given in the text in mM, 500 μM acetyl-CoA), 1.7 ± 0.1 mM.
`CC(=O)SCCNC(=O)CCNC(=O)[C@H](O)C(C)(C)COP(=O)(O)OP(=O)(O)OC[C@H]1O[C@@H](n2cnc3c(N)ncnc32)[C@H](O)[C@@H]1OP(=O)(O)O` [acetyl-CoA]: the Kd in series [2] (setting [10]) was 0.7 µM. The kcat in series [1] (setting [11]) amounted to 64 ± 0.7 s⁻¹.
For the molecule `CC(C)(COP(=O)(O)OP(=O)(O)OC[C@H]1O[C@@H](n2cnc3c(N)ncnc32)[C@H](O)[C@@H]1OP(=O)(O)O)[C@@H](O)C(=O)NCCC(=O)NCCSC(=O)CC(=O)O` [malonyl-CoA], the kcat in series [1] (setting [11]) was 13 ± 1.5 s⁻¹. For the same molecule, in series [1] (acyl-CoA substrates, 8.0 mM tryptamine), the “fold lower (kcat/Km) than (kcat/Km) of decanoyl-CoA” value was ~ 6 fold. Further, in series [3], the “substrate activity as acyl-CoA donor” value was “is a substrate”.
Regarding `NCCc1ccc(O)cc1` [Tyramine], the kcat in series [1] (setting [8]) came out at 27 ± 0.6 s⁻¹. For the same molecule, the Km in series [1] (setting [9]) was found to be 0.063 ± 0.0067 mM.
Turning to `NCCc1c[nH]c2ccccc12` [Tryptamine], the “fold increase in Km, E27A mutant vs wild-type” value in series [4] turned out to be 100 fold. Besides, the dissociation constant (Kd) in series [2] (setting [10]) was 220 ± 8 µM.
For `OCCc1c[nH]c2ccccc12` [tryptophol], the equilibrium dissociation constant (Kd) in series [2] (setting [10]) is 230 ± 12 µM; in series [2] (in the presence of acetyl-CoA) it was 50 ± 2 µM.
As to `OCCc1ccc(O)cc1` [tyrosol], the inhibition constant Ki in series [5] (Ki,i, uncompetitive vs. acetyl-CoA (varied), tryptamine fixed at 100 μM) was 230 ± 10 µM; in series [5] (Ki,s, competitive vs. tryptamine (varied), acetyl-CoA fixed at 100 μM), 90 ± 10 µM. The “inhibition pattern vs. acetyl-CoA” value in series [5] is given as “uncompetitive”. The “inhibition pattern vs. tryptamine” value in series [5] was “competitive”.
Take `CCCCCCCC/C=C\CCCCCCCC(=O)SCCNC(=O)CCNC(=O)[C@H](O)C(C)(C)COP(=O)(O)OP(=O)(O)OC[C@H]1O[C@@H](n2cnc3c(N)ncnc32)[C@H](O)[C@@H]1OP(=O)(O)O` [oleoyl-CoA]: in series [5], the “inhibition pattern vs. acetyl-CoA” value is “competitive” and the “inhibition pattern vs. tryptamine” value was “noncompetitive”. For the same molecule, the Ki in series [5] (read-out: Ki,s, competitive vs. acetyl-CoA (varied), tryptamine fixed at 100 μM) was determined as 0.22 ± 0.02 µM. In addition, the “substrate activity as acyl-CoA donor” value in series [3] is on record as “no initial velocity increase”.
For the molecule `NC[C@H](O)c1ccc(O)c(O)c1` [Norepinephrine], the kcat in series [1] (setting [8]) was determined as 5.3 ± 0.07 s⁻¹. Besides, the Michaelis constant (Km) in series [1] (setting [9]) was found to be 0.14 ± 0.0086 mM.
As to `CCCC(=O)SCCNC(=O)CCNC(=O)[C@H](O)C(C)(C)COP(=O)(O)OP(=O)(O)OC[C@H]1O[C@@H](n2cnc3c(N)ncnc32)[C@H](O)[C@@H]1OP(=O)(O)O` [Butyryl, buytryl-CoA], in series [1] (setting [11]), the kcat was determined as 4.0 ± 0.04 s⁻¹.
As to `CC(=O)NCCc1c[nH]c2ccccc12` [N-acetyltryptamine], in series [5], the “inhibition pattern vs. acetyl-CoA” value is “competitive” and the “inhibition pattern vs. tryptamine” value is reported as “noncompetitive”. For the same molecule, the “effect of added CoA-SH on binding” value in series [2] (addition of CoA-SH) was “not affected”. The “effect of added acetyl-CoA on binding” value in series [2] (addition of acetyl-CoA) was “eliminated”. Moreover, the Kd in series [2] (setting [10]) is 12 ± 3 µM.
With `NCCc1ccc(O)c(O)c1` [Dopamine], the kcat in series [1] (setting [8]) came to 55 ± 1.1 s⁻¹. In addition, in series [1] (setting [9]), the Km amounted to 0.33 ± 0.023 mM.
With `CCCCCCCC(=O)SCCNC(=O)CCNC(=O)[C@H](O)C(C)(C)COP(=O)(O)OP(=O)(O)OC[C@H]1O[C@@H](n2cnc3c(N)ncnc32)[C@H](O)[C@@H]1OP(=O)(O)O` [octanoyl-CoA], the kcat in series [1] (setting [11]) was 0.36 ± 0.005 s⁻¹.
On the same count and under the same terms, the same measure for `CCCCCC(=O)SCCNC(=O)CCNC(=O)C(O)C(C)(C)COP(=O)(O)OP(=O)(O)OC[C@H]1O[C@@H](n2cnc3c(N)ncnc32)[C@H](O)[C@@H]1OP(=O)(O)O` (stereo partly shown) [hexanoyl-CoA]: 1.3 ± 0.01 s⁻¹.
In the case of `CCCCCCCCCC(=O)SCCNC(=O)CCNC(=O)[C@H](O)C(C)(C)COP(=O)(O)OP(=O)(O)OC[C@H]1O[C@@H](n2cnc3c(N)ncnc32)[C@H](O)[C@@H]1OP(=O)(O)O` [decanoyl-CoA], the kcat in series [1] (setting [11]) amounted to 0.05 ± 0.004 s⁻¹.
In the case of `CC(C)(COP(=O)(O)OP(=O)(O)OC[C@H]1O[C@@H](n2cnc3c(N)ncnc32)[C@H](O)[C@@H]1OP(=O)(O)O)[C@@H](O)C(=O)NCCC(=O)NCCS` [CoA-SH], in series [2] (setting [10]), the dissociation constant Kd is 30 ± 1 µM.

B1: E27A mutant of Bm-iAANAT3 (Bombyx mori; E27A) (protein)
chain: MADFVVVMPSMKDAVIQHLRDSFFADAPLNKAVGLCERGQPHAALERLCLATMTDGLSIAAMDGDKVLGVALNGILRHGDIEQSIEKIKQSTDEKFNKIFNILYTVSRDLNLFNTFEVDLIMECRIISVHENARGRGLAKELMKRSIDLARDNEFKLFKVDATGAFSQRICRSLSLEELKSVRYDEYCDESGTPIFRVPPPDHALCVMILKLP
With B1, the Michaelis-Menten constant (Km) stood at 9400 ± 990 µM in series [6] and 20 ± 2.2 µM in series [7]. Moreover, the kcat is 8.0 ± 0.3 × 10 s^−1 in series [6] and 4.0 ± 0.09 × 10^−2 s^−1 in series [7].

Broadly, the Km is the concentration of substrate that gives half-maximal velocity. Usually Kd stands for the free concentration of one partner at which half of the binding sites on the other are occupied at equilibrium, for simple one-to-one binding. The term Ki denotes a dissociation constant, usually derived from enzyme kinetics or from competition with a known ligand.
